Assay results taken from ChEMBL document CHEMBL2384986, “Re-evolution of the 2-phenylquinolines: ligand-based design, synthesis, and biological evaluation of a potent new class of Staphylococcus aureus NorA efflux pump inhibitors to combat antimicrobial resistance” (J Med Chem, 2013).
The source made the active and inactive calls. The calls are words filed in the database; no cut-off is given here.

Legend:
[1] = biological target: T1, Quinolone resistance protein NorA (Staphylococcus aureus) (UniProt P0A0J7); assay: Inhibition of NorA in Staphylococcus aureus 1199B harboring grlA A116E mutant assessed as inhibition of ethidium bromide efflux at 50 uM measured for 5 mins by fluorometric analysis relative to control
T1 sequence (whole entry): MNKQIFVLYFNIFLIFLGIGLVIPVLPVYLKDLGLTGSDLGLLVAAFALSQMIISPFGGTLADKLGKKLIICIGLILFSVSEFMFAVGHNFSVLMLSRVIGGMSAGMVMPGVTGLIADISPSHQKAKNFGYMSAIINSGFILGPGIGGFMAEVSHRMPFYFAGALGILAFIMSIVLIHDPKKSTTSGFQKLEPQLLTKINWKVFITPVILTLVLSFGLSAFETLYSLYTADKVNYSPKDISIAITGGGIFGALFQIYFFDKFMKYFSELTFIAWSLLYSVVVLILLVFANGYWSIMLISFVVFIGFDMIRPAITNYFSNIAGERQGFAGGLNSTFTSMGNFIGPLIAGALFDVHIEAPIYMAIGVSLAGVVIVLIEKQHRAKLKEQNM
Procedure, shortened: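 EtBr loss from SA-1199B (norA overexpressing, GrlA A116E) measured fluorometrically with inhibitor at 50 μM, compared with no-inhibitor control. Read-out is mean total efflux over a 5 min time course, expressed as percent reduction in efflux. Usually run in duplicate.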

[2] = system: Staphylococcus aureus; assay: Reduction of ciprofloxacin MIC in norA-deficient Staphylococcus aureus K1902 at 0.78 to 100 ug/mL; type: functional, organism-based
Procedure, shortened: (§1)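 Ciprofloxacin MIC determined by CLSI broth microdilution, alone and combined with scalar dilutions of freshly prepared test compound; checkerboard combination format. Strains: ATCC 25923 (wild type), SA-1199 (norA wt), SA-1199B (norA overexpressing, GrlA A116E), SA-K2378 (norA on multicopy pCU1) and SA-K1902 (norA-deleted).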

[3] = system: Staphylococcus aureus; assay: Reduction of ethidium bromide MIC in mepA-deficient Staphylococcus aureus K2885 at 0.78 to 100 ug/mL; type: functional, organism-based
Procedure, shortened: (§2)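 The strains are norA-deleted S. aureus carrying pALC2073-mepA (K2886) or the empty pALC2073 vector (K2885). Cloned genes are under a xyl/tetO promoter, induced by 0.05 μg/mL tetracycline, which was present in all experiments with these strains. EtBr MICs were determined by CLSI microdilution, with and without test compound.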

[4] = system: Staphylococcus aureus; assay: Antibacterial activity against Staphylococcus aureus 1199 harboring wild type norA assessed as growth inhibition by microdilution method
[5] = system: Staphylococcus aureus; assay: Inhibition of MepA in Staphylococcus aureus K2886 assessed as reduction of ethidium bromide MIC at 0.78 to 100 ug/mL; procedure, shortened: as §2
[6] = system: Staphylococcus aureus; assay: Antibacterial activity against wild type Staphylococcus aureus ATCC 25923 assessed as growth inhibition by microdilution method; type: functional
Procedure, shortened: (§3)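 Broth microdilution MIC determination following CLSI guidelines. Strains: wild-type ATCC 25923 and SA-K1902 (norA−). Intrinsic activity was tested up to a top concentration of 100 μg/mL.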

[7] = biological target: T1, Quinolone resistance protein NorA (Staphylococcus aureus); assay: Inhibition of wild type NorA in Staphylococcus aureus 1199 assessed as reduction of ciprofloxacin MIC at 0.78 to 100 ug/mL; procedure, shortened: as §1
[8] = biological target: T1, Quinolone resistance protein NorA (Staphylococcus aureus); assay: Inhibition of NorA in Staphylococcus aureus ATCC 25923 assessed as reduction of ciprofloxacin MIC at 0.78 to 100 ug/mL; procedure, shortened: as §1
[9] = system: Staphylococcus aureus; assay: Antibacterial activity against norA-deficient Staphylococcus aureus K1902 assessed as growth inhibition by microdilution method; type: functional; procedure, shortened: as §3
[10] = system: Staphylococcus aureus; assay: Antibacterial activity against Staphylococcus aureus K2378 overexpressing norA assessed as growth inhibition by microdilution method; type: functional
Procedure, shortened: (§4)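 Broth microdilution MIC per CLSI guidelines for intrinsic antistaphylococcal activity; highest concentration tested 100 μg/mL. SA-1199 is the norA wild-type parent, SA-1199B overexpresses norA and carries GrlA A116E, and SA-K2378 overexpresses norA from multicopy plasmid pCU1 in the norA-deleted SA-K1902 background.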

[11] = system: Staphylococcus aureus; assay: Antibacterial activity against Staphylococcus aureus 1199B overexpressing NorA and grlA A116E mutant assessed as growth inhibition by microdilution method; type: functional; procedure, shortened: as §4
[12] = biological target: T1, Quinolone resistance protein NorA (Staphylococcus aureus); assay: Inhibition of NorA in Staphylococcus aureus K2378 assessed as reduction of ciprofloxacin MIC at 0.78 to 100 ug/mL relative to control; procedure, shortened: as §1
[13] = biological target: Quinolone resistance protein NorA (Staphylococcus aureus, UniProt P0A0J7); assay: Inhibition of NorA in Staphylococcus aureus 1199B harboring grlA A116E mutant assessed as inhibition of ethidium bromide efflux measured for 5 mins by fluorometric analysis
Procedure, shortened: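 Fluorometric EtBr efflux assay in SA-1199B (norA overexpressing, GrlA A116E) over a 5 min time course, compared with no-inhibitor control. Increasing inhibitor concentrations were tested, and IC50 was read by inspection of the dose-response plots. Usually run in duplicate.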

[14] = biological target: T1, Quinolone resistance protein NorA (Staphylococcus aureus); assay: Inhibition of NorA in Staphylococcus aureus 1199B harboring grlA A116E mutant assessed as reduction of ciprofloxacin MIC at 3.13 ug/mL relative to control; procedure, shortened: as §1
[15] = system: Staphylococcus aureus; assay: Inhibition of MepA in Staphylococcus aureus K2886 assessed as reduction of ethidium bromide MIC at 1.56 ug/mL relative to control
Procedure, shortened: (§5)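 Ethidium bromide MIC by CLSI microdilution, alone and combined with test compound. Strain SA-K2886 is norA-deleted and carries pALC2073-mepA, with mepA under a xyl/tetO promoter; 0.05 μg/mL tetracycline was included throughout to induce expression.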

[16] = system: Staphylococcus aureus; assay: Inhibition of MepA in Staphylococcus aureus K2886 assessed as reduction of ethidium bromide MIC at 0.78 ug/mL relative to control; procedure, shortened: as §5
[17] = biological target: T1, Quinolone resistance protein NorA (Staphylococcus aureus); assay: Inhibition of NorA in Staphylococcus aureus K2378 assessed as reduction of ciprofloxacin MIC at 0.78 ug/mL relative to control; procedure, shortened: as §1

CCCOc1ccc(-c2cc(OCc3ccccn3)c3ccccc3n2)cc1
inhibition [1]: 19.6%

CCCOc1ccc(-c2cc(OCCN3CCc4ccccc4C3)c3ccccc3n2)cc1
inhibition [1]: 67.9%

CCCOc1ccc(-c2cc(OCCCN(C)C)c3ccccc3n2)cc1.Cl
Activity [2]: inactive
Activity [3]: inactive
MIC [4]: > 100 µg/mL
inhibition [1]: 90.6%
inhibition [5]: Active
MIC [6]: > 100 µg/mL
inhibition [7]: inactive
inhibition [8]: inactive
MIC [9]: 25 µg/mL
MIC [10]: 25 µg/mL
MIC [11]: > 200 µM
fold change (FC) [12]: 4
IC50 [13]: 3.9 µM

CCCOc1ccc(-c2cc(OCC(C)N(C)C)c3ccccc3n2)cc1.Cl (centres undefined)
Activity [2]: inactive
MIC [4]: > 100 µg/mL
inhibition [1]: 90.4%
inhibition [7]: inactive
inhibition [8]: inactive
MIC [11]: > 200 µM
fold change (FC) [12]: 4
IC50 [13]: 7.5 µM

CCCOc1ccc(-c2cc(OCCN(C)C)c3ccccc3n2)cc1
inhibition [1]: 92%
MIC [11]: > 249 µM
IC50 [13]: 9.9 µM

CCCOc1ccc(-c2cc(OCCN3CCNCC3)c3ccccc3n2)cc1
Activity [2]: inactive
Activity [3]: inactive
MIC [4]: > 100 µg/mL
fold change (FC) [14]: 16
inhibition [1]: 93.4%
inhibition [5]: Active
MIC [6]: > 100 µg/mL
inhibition [7]: inactive
fold change (FC) [15]: 16
inhibition [8]: inactive
MIC [9]: 25 µg/mL
MIC [10]: 50 µg/mL
MIC [11]: > 200 µM
fold change (FC) [12]: 4
IC50 [13]: 8.3 µM

CCCOc1ccc(-c2cc(OCCN(Cc3ccccc3)Cc3ccccc3)c3ccccc3n2)cc1
inhibition [1]: 0%

CCCOc1ccc(-c2cc(OCCN3CCSCC3)c3ccccc3n2)cc1
inhibition [1]: 57.7%

CCCOc1ccc(-c2cc(OCCN(CC)Cc3ccccc3)c3ccccc3n2)cc1
inhibition [1]: 72.5%
MIC [11]: > 200 µM

Fc1ccc([C@H]2CCNC[C@@H]2COc2ccc3c(c2)OCO3)cc1
inhibition [1]: 85%

CCCOc1ccc(-c2cc(OC3CN4CCC3CC4)c3ccccc3n2)cc1 (centres undefined)
inhibition [1]: 91.3%
MIC [11]: > 200 µM
IC50 [13]: 14.8 µM

CCCOc1ccc(-c2cc(OCCN3CCc4cc(OC)c(OC)cc4C3)c3ccccc3n2)cc1
inhibition [1]: 79.6%

CCCCN(CCCC)CCOc1cc(-c2ccc(OCCC)cc2)nc2ccccc12
inhibition [1]: 88.6%
MIC [11]: > 200 µM
IC50 [13]: 9.2 µM

COC(=O)[C@H]1[C@H]2C[C@@H]3c4[nH]c5cc(OC)ccc5c4CCN3C[C@H]2C[C@@H](OC(=O)c2cc(OC)c(OC)c(OC)c2)[C@@H]1OC [RESERPINE]
Activity [2]: inactive
MIC [4]: > 100 µg/mL
MIC [6]: > 100 µg/mL
inhibition [7]: inactive
inhibition [8]: inactive
MIC [9]: > 100 µg/mL
MIC [10]: > 100 µg/mL
MIC [11]: > 150 µM
fold change (FC) [12]: 4
IC50 [13]: 9.2 µM

CCCOc1ccc(-c2cc(OCCN3CCCCCC3)c3ccccc3n2)cc1
fold change (FC) [16]: 16
Activity [2]: inactive
Activity [3]: inactive
MIC [4]: > 100 µg/mL
fold change (FC) [14]: 16
inhibition [1]: 86%
inhibition [5]: Active
MIC [6]: > 100 µg/mL
inhibition [7]: inactive
fold change (FC) [17]: 16
inhibition [8]: inactive
MIC [9]: 50 µg/mL
MIC [10]: 50 µg/mL
MIC [11]: > 200 µM
fold change (FC) [12]: 16
IC50 [13]: 6.4 µM
